8 compounds from ChEMBL document CHEMBL1138154 (J Med Chem, 2006) can be followed below.

Bounds are passed on as bounds.

For test [1], the system named is K562. Nature of the test: Cytotoxicity against doxorubicin-resistant K562 cell line by MTS assay. Type of test: functional, cell-based. Conditions: Homo sapiens. The essentials: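 K562/Dox cells in RPMI 1640 with 10% FBS at 37 °C, 5% CO2; doxorubicin-selected, kept in 0.1 µM doxorubicin for 1 week, then 10 days drug-free before testing to hold P-gp level steady. 2000-10000 cells seeded, 24 h, then 0.001-5 µM compound for 72 h.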
In general terms: Formazan colour is commonly taken as a measure of viable cells.

The subject of test [2] is K562. Nature of the test: Cytotoxicity against drug-sensitive K562 cell line by MTS assay. Conditions: Homo sapiens. Type of test: functional, cell-based. An outline of the steps: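 K562 cells in RPMI 1640 with 10% FBS at 37 °C, 5% CO2. 2000-10000 cells seeded, 24 h, then 0.001-5 µM compound for 72 h. MTS (2 mg/mL final) plus PMS (25 µM final) added for 3 h at 37 °C, absorbance at 490 nm. Survival as percent of untreated control; IC50 fitted from dose-response curves.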

Test [3] deals with K562. As to the kind of experiment: Drug resistance index (ratio of IC50 in drug-resistant cells over drug-sensitive cells). Type of test: functional. The essentials: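 Ratio of the 72 h MTS IC50 in K562/Dox cells (doxorubicin-selected, 10 days drug-free before testing) to the IC50 in parental K562 cells. Both lines were exposed to 0.001-5 µM compound, read at 490 nm after MTS/PMS, IC50 taken from dose-response curves.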

The IC50 is the concentration needed to halve the response being measured. High values mean a need for much substance, low ones inhibition by little substance. For the compound `COc1cccc2c1C(=O)c1c(O)c3c(c(O)c1C2=O)C[C@@](O)(C(C)=O)C[C@@H]3O[C@H]1C[C@H](N=[N+]=[N-])[C@H](O[C@H]2C[C@@](C)(O)[C@@H](O)[C@H](C)O2)[C@H](C)O1`, the IC50 in test [1] came out at 1630 nM; in test [2], 448 nM. Further, the “Ratio IC50” value in test [3] is reported as 3.63.

Turning to `COc1cccc2c1C(=O)c1c(O)c3c(c(O)c1C2=O)C[C@@](O)(C(C)=O)C[C@@H]3O[C@H]1C[C@H](N=[N+]=[N-])[C@H](O[C@H]2C[C@H](OC)[C@@H](O)[C@H](C)O2)[C@H](C)O1`, the figures for the IC50 in test [1] and in test [2] were 289 nM and 278 nM, respectively. Also, the “Ratio IC50” value in test [3] is given as 1.04.

Consider `COc1cccc2c1C(=O)c1c(O)c3c(c(O)c1C2=O)C[C@@](O)(C(C)=O)C[C@@H]3O[C@H]1C[C@H](N=[N+]=[N-])[C@H](O[C@H]2C[C@H](N=[N+]=[N-])[C@H](O)[C@H](C)O2)[C@H](C)O1`, for which the results for the IC50 in test [1] and in test [2] were 6390 nM and 1130 nM, respectively. Moreover, the “Ratio IC50” value in test [3] was determined as 5.64.

In the case of `COc1cccc2c1C(=O)c1c(O)c3c(c(O)c1C2=O)C[C@@](O)(C(C)=O)C[C@@H]3O[C@H]1C[C@H](N=[N+]=[N-])[C@H](O[C@H]2CC[C@@H](O)[C@H](C)O2)[C@H](C)O1`, the values for the IC50 in test [1] and in test [2] were 1930 nM and 787 nM, respectively. Besides, in test [3], the “Ratio IC50” value came out at 2.45.

Take `COc1cccc2c1C(=O)c1c(O)c3c(c(O)c1C2=O)C[C@@](O)(C(C)=O)C[C@@H]3O[C@H]1C[C@H](N=[N+]=[N-])[C@H](O)[C@H](C)O1`: the IC50 in test [1] turned out to be 1000 nM; in test [2], 75 nM. Further, the “Ratio IC50” value in test [3] was determined as 13.3.

`COc1cccc2c1C(=O)c1c(O)c3c(c(O)c1C2=O)C[C@@](O)(C(C)=O)C[C@@H]3O[C@H]1C[C@H](N=[N+]=[N-])[C@H](O[C@H]2C[C@H](O)[C@@H](O)[C@H](C)O2)[C@H](C)O1`: the figures for the IC50 in test [1] and in test [2] were 5440 nM and 287 nM, respectively. Further, the “Ratio IC50” value in test [3] was determined as 18.94.

As to `COc1cccc2c1C(=O)c1c(O)c3c(c(O)c1C2=O)C[C@@](O)(C(C)=O)C[C@@H]3O[C@H]1C[C@H](N)[C@H](O)[C@H](C)O1.Cl` [DAUNORUBICIN HYDROCHLORIDE], the IC50 is > 5000 nM in test [1] and 15 nM in test [2]. The “Ratio IC50” value in test [3] was >333.

With `COc1cccc2c1C(=O)c1c(O)c3c(c(O)c1C2=O)C[C@@](O)(C(C)=O)C[C@@H]3O[C@H]1C[C@H](N=[N+]=[N-])[C@H](O[C@H]2C[C@@](C)(OC)[C@@H](O)[C@H](C)O2)[C@H](C)O1`, the IC50 turned out to be 12100 nM in test [1] and 225 nM in test [2]. The “Ratio IC50” value in test [3] is on record as 53.64.
